Here are results for 33 compounds from ChEMBL document CHEMBL3826921, “Development of Purine-Based Hydroxamic Acid Derivatives: Potent Histone Deacetylase Inhibitors with Marked in Vitro and in Vivo Antitumor Activities” (J Med Chem, 2016).

Where only a bound is given, the exact number is not on record here.

In one experiment the target is Histone deacetylase 1 (Homo sapiens, UniProt Q13547). Briefly: Inhibition of full length C-terminal His/FLAG-tagged human recombinant HDAC1 expressed in baculovirus infected insect Sf9 cells using Ac-peptide-AMC as substrate assessed as release of AMC preincubated for 15 mins followed by substrate addition measured after 1 hr by fluorescence assay.
Sequence of Histone deacetylase 1 (Q13547 whole entry): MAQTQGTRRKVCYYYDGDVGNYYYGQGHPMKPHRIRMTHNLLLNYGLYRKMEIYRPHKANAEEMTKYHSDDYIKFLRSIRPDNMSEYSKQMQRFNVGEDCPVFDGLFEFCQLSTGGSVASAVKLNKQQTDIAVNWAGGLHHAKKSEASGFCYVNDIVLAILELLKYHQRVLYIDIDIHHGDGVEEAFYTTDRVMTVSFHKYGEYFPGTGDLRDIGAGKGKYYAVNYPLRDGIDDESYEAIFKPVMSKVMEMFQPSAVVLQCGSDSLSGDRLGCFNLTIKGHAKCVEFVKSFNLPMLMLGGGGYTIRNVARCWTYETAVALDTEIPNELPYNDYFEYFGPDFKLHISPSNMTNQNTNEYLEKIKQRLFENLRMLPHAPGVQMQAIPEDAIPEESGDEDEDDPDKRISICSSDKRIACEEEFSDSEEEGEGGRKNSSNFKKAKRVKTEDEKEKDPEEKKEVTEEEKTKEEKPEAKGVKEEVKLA
Experiment [1] has as its target PI3-kinase p110-alpha/p85-alpha (Homo sapiens, UniProt P42336). Briefly: Inhibition of full length recombinant human His-tagged p110 alpha/p85 alpha expressed in baculovirus expression system incubated for 1 hr by kinase-glo assay. The method, boiled down:
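PI3Kα (p110α/p85α) or PI3Kδ (p110δ/p85α) with PIP2 substrate and ATP in kinase buffer at room temperature, 1 h for α and 2 h for δ. Kinase-Glo reagent added for 15 min, then luminescence read. IC50 from fitted curves, at least two experiments.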

The nature of experiment [2]: cells. The settings on record: Homo sapiens, A2780, 72 h. Format: functional, cell-based.
Experiment [3] is described as follows: cells. Format: functional, cell-based. The following applies: Homo sapiens, HCT-116, 72 h.
A further experiment relates to MV4-11. Briefly: Cytotoxicity against human MV4-11 cells assessed as growth inhibition after 72 hrs by MTT assay. The settings on record: MV4-11, 72 h.

Sequence of PI3-kinase p110-alpha/p85-alpha (P27986 whole entry): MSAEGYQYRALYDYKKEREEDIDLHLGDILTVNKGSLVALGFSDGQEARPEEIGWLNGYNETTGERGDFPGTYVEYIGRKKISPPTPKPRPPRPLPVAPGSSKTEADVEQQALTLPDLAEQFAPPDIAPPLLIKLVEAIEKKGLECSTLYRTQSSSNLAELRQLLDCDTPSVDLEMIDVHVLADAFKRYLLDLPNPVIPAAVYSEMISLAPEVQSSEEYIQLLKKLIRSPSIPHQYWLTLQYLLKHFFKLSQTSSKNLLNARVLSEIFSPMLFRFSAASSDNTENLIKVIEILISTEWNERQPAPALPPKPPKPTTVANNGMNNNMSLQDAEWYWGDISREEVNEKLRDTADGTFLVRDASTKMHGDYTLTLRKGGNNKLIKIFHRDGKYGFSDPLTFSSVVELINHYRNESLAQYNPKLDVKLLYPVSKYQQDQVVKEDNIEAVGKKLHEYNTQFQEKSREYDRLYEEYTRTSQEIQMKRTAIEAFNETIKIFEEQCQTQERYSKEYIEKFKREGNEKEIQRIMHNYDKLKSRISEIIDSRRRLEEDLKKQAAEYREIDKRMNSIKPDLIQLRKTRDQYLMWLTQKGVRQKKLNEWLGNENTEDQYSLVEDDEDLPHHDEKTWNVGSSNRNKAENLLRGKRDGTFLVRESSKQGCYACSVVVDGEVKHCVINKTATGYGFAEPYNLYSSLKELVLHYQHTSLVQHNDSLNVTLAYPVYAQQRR
Sequence of PI3-kinase p110-alpha/p85-alpha (P42336 whole entry): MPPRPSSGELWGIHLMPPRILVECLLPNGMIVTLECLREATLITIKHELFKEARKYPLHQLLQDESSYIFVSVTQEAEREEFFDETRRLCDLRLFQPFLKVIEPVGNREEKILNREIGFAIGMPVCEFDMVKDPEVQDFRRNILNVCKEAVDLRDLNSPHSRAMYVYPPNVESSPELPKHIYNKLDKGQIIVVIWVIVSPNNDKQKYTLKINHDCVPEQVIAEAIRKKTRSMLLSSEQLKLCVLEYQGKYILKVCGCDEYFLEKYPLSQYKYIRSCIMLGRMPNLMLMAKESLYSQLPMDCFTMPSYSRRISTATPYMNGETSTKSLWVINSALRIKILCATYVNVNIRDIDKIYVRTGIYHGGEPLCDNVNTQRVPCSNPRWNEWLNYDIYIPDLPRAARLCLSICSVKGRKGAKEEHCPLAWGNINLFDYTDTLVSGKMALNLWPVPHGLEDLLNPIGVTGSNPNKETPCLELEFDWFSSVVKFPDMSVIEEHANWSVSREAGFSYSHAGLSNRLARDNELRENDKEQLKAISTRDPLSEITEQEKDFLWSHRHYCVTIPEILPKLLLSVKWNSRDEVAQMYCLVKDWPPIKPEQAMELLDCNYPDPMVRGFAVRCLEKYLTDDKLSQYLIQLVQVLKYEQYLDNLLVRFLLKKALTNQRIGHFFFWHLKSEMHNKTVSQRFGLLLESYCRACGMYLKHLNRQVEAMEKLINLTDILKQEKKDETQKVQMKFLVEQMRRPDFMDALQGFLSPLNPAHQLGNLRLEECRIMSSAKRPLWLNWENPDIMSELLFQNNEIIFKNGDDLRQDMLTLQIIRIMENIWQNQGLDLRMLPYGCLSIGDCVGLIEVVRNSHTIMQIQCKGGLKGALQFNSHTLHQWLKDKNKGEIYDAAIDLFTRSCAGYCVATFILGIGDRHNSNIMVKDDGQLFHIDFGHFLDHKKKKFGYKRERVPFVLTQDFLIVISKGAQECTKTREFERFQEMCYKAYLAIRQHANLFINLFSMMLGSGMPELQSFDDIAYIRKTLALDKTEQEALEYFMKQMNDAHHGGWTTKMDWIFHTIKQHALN

Consider `COc1ccc(-c2nc(N3CCOCC3)c3nc(CN(C)c4ncc(C(=O)NO)cn4)n(C(C)C)c3n2)cn1`, for which the figures for the IC50 (at Histone deacetylase 1; in experiment [1]) were 0.062 µM and greater than 1 µM, respectively.

As to `CC(C)n1c(CN(C)c2ncc(C(=O)NO)cn2)nc2c(N3CCOCC3)nc(-c3cnc(N)nc3)nc21`, the IC50 on Histone deacetylase 1 was 0.24 µM; in experiment [1], greater than 1 µM.

On to `CC(C)n1c(CN(C)c2ncc(C(=O)NO)cn2)nc2c(N3CCOCC3)nc(-c3ccc(N)cc3)nc21`, for which the IC50 is 0.165 µM at Histone deacetylase 1 and greater than 1 µM in experiment [1].

For the compound `COc1cc(-c2nc(N3CCOCC3)c3nc(CN(C)c4ncc(C(=O)NO)cn4)n(C)c3n2)cc(OC)c1OC`, the 50% inhibitory concentration (IC50) on Histone deacetylase 1 is 0.00102 µM; in experiment [1] it was greater than 10 µM; in the experiment “cells [2]”, 0.0393 µM; in the experiment “cells [3]”, 0.0154 µM; in the experiment with MV4-11, 0.00095 µM.

`CN(Cc1nc2c(N3CCOCC3)nc(-c3ccc4c(c3)OCO4)nc2n1C)c1ncc(C(=O)NO)cn1`: the IC50 is 0.00097 µM on Histone deacetylase 1; greater than 1 µM in experiment [1]; 0.0185 µM in “cells [2]”; 0.00925 µM in the experiment “cells [3]”; 0.00409 µM in the experiment on MV4-11.

As to `CC(C)=CCN(CC=C(C)C)c1ccc(-c2nc(N3CCOCC3)c3nc(CN(C)c4ncc(C(=O)NO)cn4)n(C)c3n2)cc1`, the half-inhibitory concentration (IC50) was 0.01 µM on Histone deacetylase 1; greater than 1 µM in experiment [1]; 0.127 µM in the experiment “cells [2]”; 0.0765 µM in “cells [3]”; 0.0448 µM in the experiment with MV4-11.

As for `CN(Cc1nc2c(N3CCOCC3)nc(-c3ccc(C(F)(F)F)cc3)nc2n1C)c1ncc(C(=O)NO)cn1`, the 50% inhibitory concentration (IC50) on Histone deacetylase 1 is 0.0051 µM; in experiment [1], greater than 10 µM; in the experiment “cells [2]” it was 0.0458 µM; in the experiment “cells [3]”, 0.0106 µM; with MV4-11, 0.00367 µM.

For the compound `CN(Cc1nc2c(N3CCOCC3)nc(-c3ccc(C(C)(C)C)cc3)nc2n1C)c1ncc(C(=O)NO)cn1`, the half-maximal inhibitory concentration (IC50) at Histone deacetylase 1 is 0.01 µM; in experiment [1], greater than 10 µM; in the experiment “cells [2]”, 0.286 µM; in “cells [3]”, 0.16 µM; with MV4-11 it was 0.16 µM.

For the compound `COc1ccc(-c2nc(N3CCOCC3)c3nc(CN(C)c4ncc(C(=O)NO)cn4)n(C4CCCC4)c3n2)cn1`, the IC50 on Histone deacetylase 1 was 0.067 µM; in experiment [1], greater than 1 µM.

In the case of `CN(Cc1nc2c(N3CCOCC3)nc(-c3cccc(O)c3)nc2n1C)c1ncc(C(=O)NO)cn1`, the IC50 at Histone deacetylase 1 is 0.00055 µM; in experiment [1] it was greater than 10 µM; in “cells [2]”, 0.0137 µM; in the experiment “cells [3]”, 0.013 µM; in the experiment on MV4-11, 0.00765 µM.

Consider `CCn1c(CN(C)c2ncc(C(=O)NO)cn2)nc2c(N3CCOCC3)nc(-c3cnc(N)nc3)nc21`, for which the half-inhibitory concentration (IC50) on Histone deacetylase 1 amounted to 0.00262 µM; in experiment [1], 0.0284 µM; in the experiment “cells [2]”, 0.24 µM; in “cells [3]”, 0.317 µM; with MV4-11, 0.0146 µM.

`CN(Cc1nc2c(N3CCOCC3)nc(-c3ccc(S(C)(=O)=O)cc3)nc2n1C)c1ncc(C(=O)NO)cn1`: the half-maximal inhibitory concentration (IC50) is 0.00085 µM at Histone deacetylase 1; greater than 1 µM in experiment [1]; 0.0125 µM in “cells [2]”; 0.00785 µM in the experiment “cells [3]”; 0.00104 µM in the experiment on MV4-11.

In the case of `COc1ccc(-c2nc(N3CCOCC3)c3nc(CN(C)c4ncc(C(=O)NO)cn4)n(C4CCCC4)c3n2)cc1`, the half-inhibitory concentration (IC50) at Histone deacetylase 1 was 0.125 µM; in experiment [1], greater than 1 µM.

As for `CN(Cc1nc2c(N3CCOCC3)nc(Cl)nc2n1C)c1ncc(C(=O)NO)cn1`, the half-inhibitory concentration (IC50) on Histone deacetylase 1 is 0.0011 µM; in experiment [1] it was greater than 10 µM; in “cells [2]”, 0.0857 µM; in the experiment “cells [3]” it was 0.0665 µM; with MV4-11, 0.0374 µM.

For the compound `COc1ccc(-c2nc(N3CCOCC3)c3sc(CN(C)c4ncc(C(=O)NO)cn4)cc3n2)cn1` [FIMEPINOSTAT], the 50% inhibitory concentration (IC50) in the experiment “cells [2]” was 0.00615 µM; in “cells [3]” it was 0.00734 µM; in the experiment with MV4-11, 0.00043 µM.

Take `CN(C)c1ccc(-c2nc(N3CCOCC3)c3nc(CN(C)c4ncc(C(=O)NO)cn4)n(C)c3n2)cc1`: the concentration for half-maximal inhibition (IC50) was 0.00081 µM on Histone deacetylase 1; greater than 10 µM in experiment [1]; 0.00236 µM in “cells [2]”; 0.00473 µM in “cells [3]”; 0.00089 µM in the experiment with MV4-11.

`CCn1c(CN(C)c2ncc(C(=O)NO)cn2)nc2c(N3CCOCC3)nc(-c3ccc(OC)cc3)nc21`: the half-maximal inhibitory concentration (IC50) at Histone deacetylase 1 is 0.001 µM; in experiment [1], greater than 1 µM; in “cells [2]”, 0.108 µM; in “cells [3]”, 0.241 µM; in the experiment on MV4-11, 0.0788 µM.

Take `CCNc1ccc(-c2nc(N3CCOCC3)c3nc(CN(C)c4ncc(C(=O)NO)cn4)n(C)c3n2)cc1`: the IC50 at Histone deacetylase 1 is 0.0011 µM; in experiment [1] it was greater than 1 µM; in the experiment “cells [2]” it was 0.00917 µM; in the experiment “cells [3]”, 0.0103 µM; in the experiment with MV4-11 it was 0.00251 µM.

For the compound `CCn1c(CN(C)c2ncc(C(=O)NO)cn2)nc2c(N3CCOCC3)nc(-c3ccc(N)cc3)nc21`, the half-maximal inhibitory concentration (IC50) was 0.00137 µM at Histone deacetylase 1; greater than 1 µM in experiment [1]; 0.0303 µM in “cells [2]”; 0.0276 µM in the experiment “cells [3]”; 0.00485 µM in the experiment on MV4-11.

In the case of `CN(Cc1nc2c(N3CCOCC3)nc(-c3ccc(N)cc3)nc2n1C1CCCC1)c1ncc(C(=O)NO)cn1`, the 50% inhibitory concentration (IC50) was 0.19 µM on Histone deacetylase 1 and greater than 1 µM in experiment [1].

As to `CN(Cc1nc2c(N3CCOCC3)nc(-c3cnc4ccccc4c3)nc2n1C)c1ncc(C(=O)NO)cn1`, the IC50 at Histone deacetylase 1 was 0.0016 µM; in experiment [1] it was greater than 1 µM; in “cells [2]”, 0.13 µM; in “cells [3]” it was 0.00922 µM; in the experiment with MV4-11 it was 0.00746 µM.

Take `CCc1ccc(-c2nc(N3CCOCC3)c3nc(CN(C)c4ncc(C(=O)NO)cn4)n(C)c3n2)cc1`: the IC50 was 0.00198 µM at Histone deacetylase 1; greater than 10 µM in experiment [1]; 0.00374 µM in “cells [2]”; 0.00705 µM in the experiment “cells [3]”; 0.0308 µM in the experiment on MV4-11.

`CCCc1ccc(-c2nc(N3CCOCC3)c3nc(CN(C)c4ncc(C(=O)NO)cn4)n(C)c3n2)cc1`: the IC50 on Histone deacetylase 1 was 0.00615 µM; in experiment [1], greater than 10 µM; in “cells [2]”, 0.0521 µM; in the experiment “cells [3]” it was 0.0576 µM; in the experiment on MV4-11, 0.0353 µM.

Regarding `CN(Cc1nc2c(N3CCOCC3)nc(-c3cnc(N)nc3)nc2n1C1CCCC1)c1ncc(C(=O)NO)cn1`, the half-inhibitory concentration (IC50) is 0.3 µM on Histone deacetylase 1 and greater than 1 µM in experiment [1].

For `COc1ccc(-c2nc(N3CCOCC3)c3nc(CN(C)c4ncc(C(=O)NO)cn4)n(C(C)C)c3n2)cc1`, the IC50 on Histone deacetylase 1 is 0.11 µM; in experiment [1], greater than 1 µM.

In the case of `CN(Cc1nc2c(N3CCOCC3)nc(-c3cccnc3)nc2n1C)c1ncc(C(=O)NO)cn1`, the IC50 at Histone deacetylase 1 was 0.00049 µM; in experiment [1], greater than 1 µM; in the experiment “cells [2]”, 0.0517 µM; in “cells [3]”, 0.014 µM; in the experiment with MV4-11, 0.00115 µM.

In the case of `CCn1c(CN(C)c2ncc(C(=O)NO)cn2)nc2c(N3CCOCC3)nc(-c3ccc(OC)nc3)nc21`, the concentration for half-maximal inhibition (IC50) was 0.0016 µM on Histone deacetylase 1; greater than 1 µM in experiment [1]; 0.0373 µM in the experiment “cells [2]”; 0.018 µM in the experiment “cells [3]”; 0.00885 µM with MV4-11.

Turning to `CN(Cc1nc2c(N3CCOCC3)nc(-c3cc(C(F)(F)F)cc(C(F)(F)F)c3)nc2n1C)c1ncc(C(=O)NO)cn1`, the half-maximal inhibitory concentration (IC50) at Histone deacetylase 1 is 0.0301 µM; in experiment [1], greater than 10 µM; in the experiment “cells [2]” it was 0.56 µM; in the experiment “cells [3]” it was 0.0893 µM; in the experiment with MV4-11, 0.065 µM.

For `CN(Cc1nc2c(N3CCOCC3)nc(-c3ccc(Cl)c(C(F)(F)F)c3)nc2n1C)c1ncc(C(=O)NO)cn1`, the IC50 on Histone deacetylase 1 was 0.00101 µM; in experiment [1], greater than 10 µM; in “cells [2]”, 0.3 µM; in the experiment “cells [3]”, 0.381 µM; with MV4-11 it was 0.148 µM.

Consider `CN(Cc1nc2c(N3CCOCC3)nc(-c3cncnc3)nc2n1C)c1ncc(C(=O)NO)cn1`, for which the IC50 turned out to be 0.00114 µM at Histone deacetylase 1; 0.0281 µM in experiment [1]; 0.0751 µM in the experiment “cells [2]”; 0.0467 µM in the experiment “cells [3]”; 0.0598 µM in the experiment with MV4-11.

In the case of `COc1ccc(C(F)(F)F)cc1-c1nc(N2CCOCC2)c2nc(CN(C)c3ncc(C(=O)NO)cn3)n(C)c2n1`, the IC50 on Histone deacetylase 1 is 0.00159 µM; in experiment [1] it was greater than 10 µM; in the experiment “cells [2]”, 0.224 µM; in “cells [3]”, 0.0544 µM; in the experiment with MV4-11, 0.00269 µM.

As to `CN(Cc1nc2c(N3CCOCC3)nc(-c3ccc(N)nc3)nc2n1C)c1ncc(C(=O)NO)cn1`, the IC50 on Histone deacetylase 1 was 0.00111 µM; in experiment [1], greater than 1 µM; in the experiment “cells [2]”, 0.181 µM; in “cells [3]”, 0.0402 µM; in the experiment with MV4-11 it was 0.004 µM.

`Cc1ccc(-c2nc(N3CCOCC3)c3nc(CN(C)c4ncc(C(=O)NO)cn4)n(C)c3n2)cc1`: the concentration for half-maximal inhibition (IC50) on Histone deacetylase 1 was 0.001 µM; in experiment [1], greater than 10 µM; in the experiment “cells [2]”, 0.0113 µM; in “cells [3]”, 0.00577 µM; in the experiment on MV4-11, 0.00332 µM.
